Measured values collected from several papers.
Each line is one published result; the experiments were not run side by side.

SMILES	tested on	assay	test system	setting	measurement	value
Cn1cc2c3c1C(=O)C(N)=CC3=[N+](C)CC2	HCT-116	cell growth or viability, MTT	–	72 h	CC50	1000 nM
Cn1c2cccc(=O)c-2nc2ccccc21	–	–	PAMPA	40 µM, 5 h, pH 7.4	Papp	8.6 ×10⁻⁶ cm/s
Cn1cc2c3c1C(=O)C(N)=CC3=NCC2	HCT-116	cell growth or viability, MTT	–	72 h	CC50	2000 nM
C#CCN(C)CCCCCCOCc1ccc(CN(C)c2c3c(nc4ccccc24)CCCC3)cc1	–	–	male Sprague-Dawley rat, plasma	intravenous, 1 mg/kg	AUC(0-inf)	0.17 µg·h/mL
[2H]C([2H])([18F])[C@]([2H])(N)C(=O)O	U-87 MG	–	bone	110 min, tumour-bearing	tracer uptake	1.73 %ID/g
CC(=O)c1c([O-])cc(C)oc1=O.[Na+]	–	–	rat, serum	oral, 200 mg/kg	AUC(0-t)	3190 µg·h/mL
C[C@]12CC[C@H]3[C@@H](CC=C4CC(O)CC[C@@]43CO)[C@@H]1CCC2O (some centres unmarked)	–	–	rat, plasma	intravenous, 1 mg/kg	AUC	0.167 µg·h/mL
COCC1=N[C@@]2(O)[C@H](C(=O)N(C)OC)[C@@H](c3ccccc3)[C@]3(c4ccc(OC)cc4)Oc4cc(OC)cc(OC)c4[C@]23N1	–	–	PAMPA	50 µM, 30 min, pH 7.4	Papp	783 ×10⁻⁶ cm/s
